According to paper PMC9290342 (Clinical Pharmacology in Drug Development, 2021):
Where two headings read alike, the source gives them in different places.

Tests used:
[1] = Safety: adverse events, examinations, laboratory tests; assay type: in vivo, human; conditions: n = 16 subjects per study drug group
Outline: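 The safety population comprised every subject given ≥1 dose. Assessments throughout the study covered AEs, TEAEs (events after the first dose through study completion), serious TEAEs, physical examinations, vital signs, 12‑lead ECGs and clinical laboratory tests. Results were summarized descriptively.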

[2] = assay type: in vivo, human; conditions: for tmax, total methylprednisolone: median (minimum‐maximum)
Outline: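 Oral methylprednisolone tablets were given to healthy in-clinic volunteers, with serial whole-blood sampling over 24 h after dosing on study days 1 and 4. Plasma total methylprednisolone was quantified by validated LC–MS/MS. The PK population comprised subjects with at least 4 consecutive quantifiable concentrations. Parameters were summarized descriptively.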

[3] = every 1 mg of methylprednisolone is equivalent to 5 mg of cortisol; cited from earlier work
[4] = Plasma pharmacokinetics of free methylprednisolone after oral methylprednisolone; assay type: in vivo, human; conditions: oral 32 mg daily; for tmax, free methylprednisolone: median (minimum‐maximum)
[5] = tested on: steroidogenic concentration (CSG = 5 × ConcMPD + ConcCortisol); experiment: Steroidogenic exposure; assay type: in vivo, human; conditions: oral methylprednisolone 32 mg daily
Outline: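 After oral methylprednisolone on days 1 and 4, plasma total and free methylprednisolone were measured over 24 h by LC–MS/MS, alongside serum total and plasma free cortisol. Steroidogenic concentration was CSG = 5 × methylprednisolone concentration + cortisol concentration. AUEC24SG was derived noncompartmentally from actual sampling times, in subjects belonging to both the PK and PD populations.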

[6] = oral 32 mg daily, plasma, day 1, mean (SD), n = 16
[7] = oral 32 mg daily, plasma, day 4, mean (SD), n = 14
[8] = plasma, day 1, mean (SD), n = 16

RAUC0‐24 (accumulation ratio), total methylprednisolone ([2]; oral 32 mg daily, AUC0-24 on day 4 divided by AUC0-24 on day 1, mean): 0.9 | time of mean peak plasma total methylprednisolone concentration (mean profile) ([2]; oral 32 mg daily, after oral dosing): around 2 hours | AUC0‐inf, total methylprednisolone [2, 6]: n = 16 1030 (380) ng • h/mL | AUC0‐last, total methylprednisolone [2, 6]: n = 16 1020 (381) ng • h/mL | t½, total methylprednisolone [2, 6]: n = 16 2.2 (0.6) h | t½, total methylprednisolone ([2]; oral 32 mg daily, plasma, day 1, mean (SD), n = 16, listed as methylprednisolone): 2.2 h | tmax, total methylprednisolone ([2]; oral 32 mg daily, plasma, day 1, n = 16): n = 16 2.0 (2.0‐4.0) h | AUC0‐last, total methylprednisolone [2, 7]: n = 14 919 (297) ng • h/mL | t½, total methylprednisolone [2, 7]: n = 14 2.4 (0.7) h | t½, total methylprednisolone ([2]; oral 32 mg daily, plasma, day 4, mean (SD), n = 14, listed as methylprednisolone): 2.4 h | tmax, total methylprednisolone ([2]; oral 32 mg daily, plasma, day 4, n = 14): n = 14 2.0 (1.0‐4.0) h | Cmax, total methylprednisolone ([2]; oral methylprednisolone 32 mg daily, plasma, LC-MS/MS, day 4, mean (SD), n = 14): n = 14 188.0 (40.0) ng/mL | time of mean peak plasma free methylprednisolone concentration (mean profile) ([4]; after oral dosing): 2 h | Cmax, free methylprednisolone ([4]; plasma, LC-MS/MS, day 4, mean (SD), n = 15): n = 15 21.9 (5.4) ng/mL | AUC0‐inf, free methylprednisolone [4, 8]: n = 16 106 (36) ng • h/mL | AUC0‐last, free methylprednisolone [4, 8]: n = 16 104.0 (35.2) ng • h/mL | t½, free methylprednisolone [4, 8]: n = 16 1.9 (0.5) h | t½, free methylprednisolone ([4]; plasma, day 1, mean (SD), n = 16, listed as methylprednisolone): 1.9 h | tmax, free methylprednisolone ([4]; plasma, day 1, n = 16): n = 16 2.0 (1.0‐4.0) h | t½, free methylprednisolone ([4]; plasma, day 4, mean (SD), n = 13): n = 13 2.0 (0.5) h | t½, free methylprednisolone ([4]; plasma, day 4, mean (SD), n = 13, listed as methylprednisolone): 2.0 h | AUC0‐last, free methylprednisolone ([4]; plasma, day 4, mean (SD), n = 15): n = 15 89.5 (27.3) ng • h/mL | tmax, free methylprednisolone ([4]; plasma, day 4, n = 15): n = 15 2.0 (1.0‐4.0) h
Compound: C[C@H]1C[C@@H]2[C@H]([C@@H](O)C[C@@]3(C)[C@H]2CC[C@]3(O)C(=O)CO)[C@@]2(C)C=CC(=O)C=C12 [Methylprednisolone, methylprednisolone]
Any TESAE [1]: 0 n (%) | Subjects with any TEAE [1]: 10 (62.5) n (%) | TEAE: Contusion [1]: 1 (6.3) n (%) | TEAE: Dysuria [1]: 0 n (%) | TEAE: Headache [1]: 2 (12.5) n (%) | TEAE: Heart palpitations [1]: 2 (12.5) n (%) | TEAE: Injection site reaction [1]: 0 n (%) | TEAE: Insomnia [1]: 0 n (%) | TEAE: Somnolence [1]: 0 n (%) | TESAE: Pulmonary embolism [1]: 0 n (%) | AEs ([1]; number of adverse events): 17 n | potency relative to cortisol (times more potent) [3]: 5 times | plasma total AUEC24SG ([5]; day 1, mean (SD 1770.0)): 6480.0 ng·h/mL | plasma free AUEC24SG ([5]; day 4, mean (SD 136.0)): 492.0 ng·h/mL | plasma total AUEC24SG ([5]; day 4, mean (SD 1330.0)): 5440.0 ng·h/mL
